This passage reports inhibition, IC50 and GI50 results from ChEMBL document CHEMBL4706565, “Anti-glioma effects of 2-aminothiophene-3-carboxamide derivatives, ANO1 channel blockers” (Eur J Med Chem, 2020).

The target of data set [1] is T1, Anoctamin-1 (Homo sapiens) (UniProt Q5XXA6).
T1 sequence (whole entry): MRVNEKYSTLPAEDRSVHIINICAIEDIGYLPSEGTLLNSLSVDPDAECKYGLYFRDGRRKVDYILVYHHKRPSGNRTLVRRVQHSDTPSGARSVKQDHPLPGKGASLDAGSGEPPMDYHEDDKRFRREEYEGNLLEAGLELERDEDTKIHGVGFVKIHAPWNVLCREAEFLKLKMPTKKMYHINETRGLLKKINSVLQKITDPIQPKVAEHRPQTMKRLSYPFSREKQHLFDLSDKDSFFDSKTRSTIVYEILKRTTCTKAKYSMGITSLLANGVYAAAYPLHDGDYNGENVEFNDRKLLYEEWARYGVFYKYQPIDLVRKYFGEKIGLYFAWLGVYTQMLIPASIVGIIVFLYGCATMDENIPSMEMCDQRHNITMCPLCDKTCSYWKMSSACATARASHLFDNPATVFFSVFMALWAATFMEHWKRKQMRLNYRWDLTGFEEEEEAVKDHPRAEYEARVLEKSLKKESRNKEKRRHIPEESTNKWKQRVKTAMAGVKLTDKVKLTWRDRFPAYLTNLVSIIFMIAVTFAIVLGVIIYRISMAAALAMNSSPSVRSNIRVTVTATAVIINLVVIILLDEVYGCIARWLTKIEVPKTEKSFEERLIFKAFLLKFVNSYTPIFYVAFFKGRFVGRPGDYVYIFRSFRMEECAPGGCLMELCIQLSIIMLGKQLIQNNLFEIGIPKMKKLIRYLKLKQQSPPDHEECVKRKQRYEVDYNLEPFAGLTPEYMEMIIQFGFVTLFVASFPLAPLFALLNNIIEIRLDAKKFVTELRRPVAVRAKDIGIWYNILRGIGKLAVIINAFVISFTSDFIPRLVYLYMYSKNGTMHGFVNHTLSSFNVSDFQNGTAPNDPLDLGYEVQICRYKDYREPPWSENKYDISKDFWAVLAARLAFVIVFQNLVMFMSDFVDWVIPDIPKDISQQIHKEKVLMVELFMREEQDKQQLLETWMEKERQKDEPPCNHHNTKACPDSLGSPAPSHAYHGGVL
As to the kind of experiment: Inhibition of human ANO1 channel expressed in HEK293 cells at 10 uM incubated for 10 mins by FLIPR assay relative to control. The format is cell-based. The procedure, abridged:
(§1)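 HEK293 cells expressing human ANO1, 50,000 cells/well, plated overnight. Loaded with FLIPR Red membrane-potential dye in HEPES-buffered saline (pH 7.4) for 40-60 min at room temperature. Compound added for 10 min at room temperature, final DMSO 0.5%.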

The target of data set [2] is T2, Anoctamin-1 (Mus musculus) (UniProt Q8BHY3).
T2 sequence (whole entry): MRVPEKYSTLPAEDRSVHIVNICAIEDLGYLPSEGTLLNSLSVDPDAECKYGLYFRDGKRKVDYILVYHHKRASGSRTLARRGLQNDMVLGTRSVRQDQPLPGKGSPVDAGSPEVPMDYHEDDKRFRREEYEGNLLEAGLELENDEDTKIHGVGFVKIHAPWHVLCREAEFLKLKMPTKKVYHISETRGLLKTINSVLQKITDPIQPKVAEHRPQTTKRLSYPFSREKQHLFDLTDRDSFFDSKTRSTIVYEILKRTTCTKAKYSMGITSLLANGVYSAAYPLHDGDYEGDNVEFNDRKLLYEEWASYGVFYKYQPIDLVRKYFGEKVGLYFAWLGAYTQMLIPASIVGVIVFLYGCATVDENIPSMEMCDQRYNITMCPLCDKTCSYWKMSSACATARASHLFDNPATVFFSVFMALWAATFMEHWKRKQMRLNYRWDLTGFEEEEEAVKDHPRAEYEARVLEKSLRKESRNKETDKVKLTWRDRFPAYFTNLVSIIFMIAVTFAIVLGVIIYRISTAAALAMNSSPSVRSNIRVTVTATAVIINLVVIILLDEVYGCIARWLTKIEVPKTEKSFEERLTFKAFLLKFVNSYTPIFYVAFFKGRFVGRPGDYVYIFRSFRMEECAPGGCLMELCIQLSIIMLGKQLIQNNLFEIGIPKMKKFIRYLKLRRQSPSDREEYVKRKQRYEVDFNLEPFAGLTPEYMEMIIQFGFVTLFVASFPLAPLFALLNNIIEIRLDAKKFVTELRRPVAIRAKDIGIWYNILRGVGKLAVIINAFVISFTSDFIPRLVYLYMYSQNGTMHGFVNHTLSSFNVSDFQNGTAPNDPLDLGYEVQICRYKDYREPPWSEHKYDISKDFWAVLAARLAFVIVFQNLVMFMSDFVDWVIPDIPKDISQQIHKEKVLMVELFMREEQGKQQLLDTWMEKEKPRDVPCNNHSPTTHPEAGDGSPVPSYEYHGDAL
As to the kind of experiment: Inhibition of GFP-fused mouse ANO1 channel expressed in HEK293A cells assessed as inhibition of current amplitude at 10 uM at membrane potential of +80 mV by patch clamp electrophysiology assay. The format is cell-based. Conditions: HEK293-A. The procedure, abridged:
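Whole-cell recording at room temperature in HEK293A cells transfected with GFP-mANO1, GFP-mANO2 or GFP-mTTYH1. 1 s ramps from +80 to -80 mV, holding potential -10 mV. For ANO1/ANO2: pipette CsCl 146 mM with Ca-EGTA-NMDG, pH 7.3; bath NaCl-based, pH 7.3. For TTYH1: Tris-aspartate pipette (pH 7.2) and Tris-HCl bath (pH 7.4), with […] and BaCl2 added to block K+ channels, and hypotonic (220 mOsm/kg) bath. Washout recordings assessed reversibility.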
On the technique in general: Patch clamp records ionic current or voltage across a cell membrane.

In the next data set the target is T3, Anoctamin-1 (Homo sapiens, UniProt Q5XXA6).
T3 sequence (Q5XXA6 whole entry): T1 sequence (whole entry)
The data set can be described thus: Inhibition of human ANO1 channel expressed in HEK293 cells incubated for 10 mins by FLIPR assay. The data set is classed as cell-based. In a few lines:
as §1

In another data set the test system is U138-MG. As to the kind of experiment: Antiproliferative activity against human U138 cells overexpressing ANO1 assessed as reduction in cell viability measured after 72 hrs by Celltiter-glo assay. The data set is classed as functional. The procedure, abridged: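 5.0×10^3 cells/well seeded, overnight, then compounds added as 1:4 serial dilutions in DMSO; viability read after 72 h with CellTiter-Glo luminescence. GI50 from fitted dose-response curves; triplicate wells, SD from three independent experiments. DMEM for U251 and U138, MEM for U87MG, both with 10% FBS and pen/strep, 37 °C, 5% CO2.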

Data set [3] can be described thus: Antiproliferative activity against mouse primary astrocytes assessed as reduction in cell viability measured after 72 hrs by Celltiter-Glo luminescent assay. The format is cell-based, Astrocyte. In a few lines: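 Primary astrocytes isolated from adult mouse brain by a previously reported method. 5.0×10^3 cells/well, compound as 1:4 serial DMSO dilutions, CellTiter-Glo viability at 72 h.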
A general note: In ATP-based viability assays light output follows the ATP content of the culture.

The next data set relates to U-251. The data set can be described thus: Inhibition of cell migration in human U251 cells incubated for 18 hrs by wound healing assay. The data set is classed as functional, cell-based. Conditions: dose 1-10 µM. In a few lines: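 U251 monolayer, 2.0×10^5 cells/well, plated overnight, then scratched and washed with PBS. Incubated 18 h in complete medium with compound (1, 5 or 10 μM). Wound area imaged before and after incubation; migration ratio taken from migrated area. One-way ANOVA.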

On to `CC(C)(C)C(=O)Nc1sc2c(c1C(N)=O)CCC(C(C)(C)C)C2` (configuration not stated), for which the values for the inhibition (in data set [1]; in data set [2]; with U-251) were 86.9%, 50.6% and “Dose-dependent effect”, respectively. Besides, at Anoctamin-1, inhibition was half-maximal at 3.1 µM (IC50). Further, the GI50 (in general, the concentration at which growth is held to half of that of the control) in the data set on U138-MG was found to be 22.2 µM. Besides, the GI50 at 72 h in data set [3] amounted to 94.8 µM.

`NC(=O)c1c(NC(=S)NC(=O)c2ccc(Cl)cc2)sc2c1CCC2`: the results for the inhibition (in data set [1]; in data set [2]; in the data set with U-251) were 72.2%, 57.6% and “Dose-dependent effect”, respectively. In addition, the IC50 (as a rule, the concentration that inhibits the measured activity by half) against Anoctamin-1 was determined as 2.36 µM. Moreover, the GI50 with U138-MG is 13.2 µM. Besides, the GI50 at 72 h in data set [3] is 45.1 µM.
